PostGolgi yeast = phenotypic screen on post-Golgi transport, primary screen; 0.9% of 98,000 active; AID 739, 2007; post-Golgi transport phenotypic cell assay; inhibition, % at 10 µM;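 also: yeast cells grown in 1536-well plates; yeast grown about 18 h at 30C before absorbance read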
tolC growth inh = growth inhibitors of E. coli tolC mutant, primary screen, strain BW25113 ΔtolC::kan, 384-well | OD615 | growth inhibition, % at 10 µM (by protocol) | 2.2% of 65,000 active;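 active = growth inhibition at or above a cutoff equal to the mean over every tested compound plus 3 SD, cut at about 60% in these data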;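 also: growth measured after 20 h incubation at 37 °C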
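test system = E. coli BW25113 ΔtolC::kan bacteria | medium = LB with kanamycin 50 µg/mL | signal = OD at 615 nm | schedule = 37 °C, 20 h exposure | evaluation = % inhibition of E. coli growth | compound dosing = one dose of 10 µM final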
Ecoli WT expand = growth inhibitors of wild-type E. coli, primary screen, strain BW25113, expanded library, OD600 | growth inhibition, % at 100 µM | 0.15% of 98,000 active | OD600 absorbance | AID 710, 2007;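 active = growth inhibition above about 50% at one test dose, limit read from the data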;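 also: growth measured after 20 h incubation at 37 °C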
PostGolgi ctrl = growth inhibition of yeast control strain, primary screen, counter-screen for post-Golgi transport modulator project; efflux-deficient yeast background strain, growth absorbance A615, 16 h; inhibition, % at 10 µM; 5% of 98,000 active; AID 738, 2007
Cav3 T inh = Cav3.2 calcium influx blockers – cell-based, Fluo-4 calcium fluorescence, FDSS, MLSMR library, primary screen; 4% of 100,000 active; AID 449739, 2010; Cav3.2-expressing cells; active compounds read low; Voltage-dependent T-type calcium channel subunit alpha-1H (Homo sapiens), O95180; B-score at 10 µM;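 active = single-dose well whose peak fluorescence ratio is a statistical outlier from its plate by either plate-standardised score or position-corrected B-score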
Target sequence (O95180 whole entry, looked up): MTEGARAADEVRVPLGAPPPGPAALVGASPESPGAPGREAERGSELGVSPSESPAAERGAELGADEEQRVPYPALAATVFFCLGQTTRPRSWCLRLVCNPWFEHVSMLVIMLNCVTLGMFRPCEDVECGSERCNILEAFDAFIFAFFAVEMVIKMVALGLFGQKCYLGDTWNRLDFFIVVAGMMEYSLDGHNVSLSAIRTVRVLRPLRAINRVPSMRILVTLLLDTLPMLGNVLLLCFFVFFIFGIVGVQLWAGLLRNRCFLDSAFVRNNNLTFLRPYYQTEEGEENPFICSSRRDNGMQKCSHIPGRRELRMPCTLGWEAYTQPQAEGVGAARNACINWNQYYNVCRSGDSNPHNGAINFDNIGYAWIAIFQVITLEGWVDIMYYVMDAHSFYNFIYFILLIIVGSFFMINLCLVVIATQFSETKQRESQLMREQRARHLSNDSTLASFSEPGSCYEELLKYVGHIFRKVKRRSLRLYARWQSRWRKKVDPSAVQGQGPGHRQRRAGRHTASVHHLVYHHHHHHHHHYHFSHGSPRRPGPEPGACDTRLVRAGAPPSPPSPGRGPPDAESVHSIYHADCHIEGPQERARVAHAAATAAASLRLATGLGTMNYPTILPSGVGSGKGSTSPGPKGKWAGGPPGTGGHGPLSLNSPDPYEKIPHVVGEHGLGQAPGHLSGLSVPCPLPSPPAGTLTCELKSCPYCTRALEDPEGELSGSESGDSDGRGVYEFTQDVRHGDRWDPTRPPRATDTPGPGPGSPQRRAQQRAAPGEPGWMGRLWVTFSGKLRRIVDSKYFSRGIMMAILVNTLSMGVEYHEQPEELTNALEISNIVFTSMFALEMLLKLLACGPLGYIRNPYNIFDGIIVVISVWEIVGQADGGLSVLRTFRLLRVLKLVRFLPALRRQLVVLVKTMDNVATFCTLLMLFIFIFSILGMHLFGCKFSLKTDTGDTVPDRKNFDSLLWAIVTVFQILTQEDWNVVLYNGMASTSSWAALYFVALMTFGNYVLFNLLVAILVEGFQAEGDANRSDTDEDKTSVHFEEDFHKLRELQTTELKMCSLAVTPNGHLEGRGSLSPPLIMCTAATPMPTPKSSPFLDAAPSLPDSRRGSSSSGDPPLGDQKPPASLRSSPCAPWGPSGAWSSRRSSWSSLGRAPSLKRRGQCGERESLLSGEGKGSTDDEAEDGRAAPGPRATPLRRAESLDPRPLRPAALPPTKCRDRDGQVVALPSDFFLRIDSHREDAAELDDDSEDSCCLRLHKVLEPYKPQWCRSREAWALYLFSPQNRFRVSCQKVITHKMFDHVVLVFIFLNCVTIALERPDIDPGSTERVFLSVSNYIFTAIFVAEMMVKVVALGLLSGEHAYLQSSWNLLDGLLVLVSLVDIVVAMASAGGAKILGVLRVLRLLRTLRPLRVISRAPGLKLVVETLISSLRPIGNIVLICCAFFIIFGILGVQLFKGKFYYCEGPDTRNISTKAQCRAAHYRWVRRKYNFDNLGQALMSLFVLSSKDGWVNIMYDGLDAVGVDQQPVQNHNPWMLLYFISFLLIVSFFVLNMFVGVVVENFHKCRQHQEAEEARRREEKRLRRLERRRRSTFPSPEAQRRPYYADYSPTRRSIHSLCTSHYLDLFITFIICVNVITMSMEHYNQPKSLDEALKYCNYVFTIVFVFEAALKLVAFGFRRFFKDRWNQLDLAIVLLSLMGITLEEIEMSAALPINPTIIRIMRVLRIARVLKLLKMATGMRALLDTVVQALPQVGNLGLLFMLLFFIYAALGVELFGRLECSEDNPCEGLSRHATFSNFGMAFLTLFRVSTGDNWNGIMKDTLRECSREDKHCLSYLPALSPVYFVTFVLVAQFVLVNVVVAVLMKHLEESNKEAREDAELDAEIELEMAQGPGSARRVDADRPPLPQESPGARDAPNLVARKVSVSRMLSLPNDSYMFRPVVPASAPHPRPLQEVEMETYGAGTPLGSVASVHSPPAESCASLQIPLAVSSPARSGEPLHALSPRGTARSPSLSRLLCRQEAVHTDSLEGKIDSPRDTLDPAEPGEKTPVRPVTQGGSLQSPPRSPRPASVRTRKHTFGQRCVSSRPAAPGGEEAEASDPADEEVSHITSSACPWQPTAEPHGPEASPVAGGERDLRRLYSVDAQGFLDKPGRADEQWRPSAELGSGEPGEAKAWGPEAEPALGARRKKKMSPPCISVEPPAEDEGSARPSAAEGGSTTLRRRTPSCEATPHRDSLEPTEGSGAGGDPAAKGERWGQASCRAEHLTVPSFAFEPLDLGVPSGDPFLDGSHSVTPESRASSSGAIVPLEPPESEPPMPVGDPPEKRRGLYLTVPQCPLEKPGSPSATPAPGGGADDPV
Numbers without * were called inactive. Only some compounds are listed: those with a hit (about 8.4% of all), similar ones and a draw of the others. Rule as the data show it, unless noted: active = inhibition above about 30%; inactive = the rest.

Results for CCN(C(=O)CSc1ncccc1C(=O)OC(C)C)c1cccc(C)c1 ?
PostGolgi yeast: -11; Ecoli WT expand: -4; PostGolgi ctrl: 1; Cav3 T inh: -5.6*

Results for O=[N+]([O-])c1ccc(NC(=S)NCCc2ccc(Cl)cc2)cc1 ?
PostGolgi yeast: 106*; Ecoli WT expand: 20; PostGolgi ctrl: 92*; Cav3 T inh: -0.32

Results for Nc1cc(=O)[nH]c(SCc2ccc(Cl)cc2)n1 ?
PostGolgi yeast: -2; Ecoli WT expand: 6; PostGolgi ctrl: 23; Cav3 T inh: -0.31

How did CCOC(=O)CSc1nnc([C@H](Cc2ccccc2)NC(=O)OC(C)(C)C)o1 do in these assays?
PostGolgi yeast: 2; tolC growth inh: 11; Ecoli WT expand: -1; PostGolgi ctrl: -2; Cav3 T inh: -0.56

How did C=CCn1c(SCCCc2ccccc2)nc2c1c(=O)[nH]c(=O)n2C do in these assays?
PostGolgi yeast: 6; tolC growth inh: 32; Ecoli WT expand: 5; PostGolgi ctrl: 30

What do the screens show for `CC12CN3CC(C)(CN(C1)C3c1cc(Br)ccc1O)C2=O` (configuration not stated)?
PostGolgi yeast: 21; tolC growth inh: -5; Ecoli WT expand: 0; PostGolgi ctrl: 2; Cav3 T inh: -0.022

How did Cc1cccc(OCC(=O)NC(=S)Nc2ccc(S(=O)(=O)NC3CCCCC3)cc2)c1 do in these assays?
PostGolgi yeast: -2; Ecoli WT expand: -15; PostGolgi ctrl: 15; Cav3 T inh: -0.77

What do the screens show for `Cc1cc(NC(=O)CCNS(=O)(=O)c2cc(Br)cnc2N)ccc1Br`?
PostGolgi yeast: 0; Ecoli WT expand: 0; PostGolgi ctrl: 1; Cav3 T inh: -5*

What do the screens show for `Cc1cccc(NC(=O)c2ccc(C3SCC(=O)N3CCc3ccccc3)cc2)c1C` (configuration not stated)?
PostGolgi yeast: -7; Ecoli WT expand: -18; PostGolgi ctrl: 9; Cav3 T inh: -4.5*

What do the screens show for `Cc1ccc(/C=C2\SC(=S)N(c3c(C)n(C)n(-c4ccccc4)c3=O)C2=O)cc1`?
PostGolgi yeast: 2; Ecoli WT expand: -3; PostGolgi ctrl: 10; Cav3 T inh: -5*

Results for O=C(NCc1ccccn1)C1CCN(S(=O)(=O)N2CCCC2)CC1 ?
PostGolgi yeast: -1; tolC growth inh: -3; Ecoli WT expand: 1; PostGolgi ctrl: 39*; Cav3 T inh: -0.86

Results for COC(=O)c1c(S(=O)(=O)NCc2ccccc2)sc(C(=O)O)c1C ?
PostGolgi yeast: -4; Ecoli WT expand: 3; PostGolgi ctrl: 6; Cav3 T inh: 0.034

What do the screens show for `CCOC(=O)Cc1cc(OC)c(OC)cc1Cc1cc(OC)c(OC)cc1CC(=O)OCC`?
PostGolgi yeast: 2; Ecoli WT expand: -8; PostGolgi ctrl: 13; Cav3 T inh: -0.3

How did O=C(Nc1ccc(Cl)cc1)[C@@H]1[C@@H]2C(=O)N(c3ccc4ccccc4c3)C(=O)[C@@H]2[C@H]2C=CC=NN21 do in these assays?
PostGolgi yeast: 2; Ecoli WT expand: -5; PostGolgi ctrl: -5; Cav3 T inh: -8.6*

Results for N#CCC(=O)N1CCCCCC1 ?
PostGolgi yeast: 2; tolC growth inh: -5; Ecoli WT expand: 4; PostGolgi ctrl: 4

How did Cc1noc(C)c1S(=O)(=O)N(C)CC(=O)NCc1ccccc1 do in these assays?
PostGolgi yeast: 4; tolC growth inh: -3; Ecoli WT expand: 0; PostGolgi ctrl: -1; Cav3 T inh: 0.48

Results for O=C(c1ccc(Cl)c(Cl)c1)N(Cc1ccco1)c1ccc(O)cc1 ?
PostGolgi yeast: 0; tolC growth inh: 100*; Ecoli WT expand: 3; PostGolgi ctrl: 25; Cav3 T inh: -7.4*

Results for Cc1noc(C)c1S(=O)(=O)Nc1ccc(O)c2c(=O)cc(-c3ccccc3Cl)oc12 ?
Cav3 T inh: -3.9

How did CN[C@H](CC(=O)O)C(=O)O do in these assays?
Cav3 T inh: -0.86

Results for COc1ccccc1NC(=O)CSc1nnc(-c2ccoc2C)n1CC1CCCO1 (configuration not stated) ?
PostGolgi yeast: -3; Ecoli WT expand: -4; PostGolgi ctrl: -3; Cav3 T inh: 0.18

What do the screens show for `CC(C)CNC(=S)NC1CC2CCCC(C1)N2Cc1ccco1` (configuration not stated)?
PostGolgi yeast: -9; Ecoli WT expand: -3; PostGolgi ctrl: 31*; Cav3 T inh: 0.17

What do the screens show for `O=C1C(Cl)=C(NCC2CCCO2)C(=O)N1C1CCCCC1` (configuration not stated)?
PostGolgi yeast: 13; tolC growth inh: 19; Ecoli WT expand: 1; PostGolgi ctrl: 41*; Cav3 T inh: 0.23

How did C=CCNCc1cccn1-c1ccccc1 do in these assays?
PostGolgi yeast: -1; tolC growth inh: -11; Ecoli WT expand: -1; PostGolgi ctrl: 34*; Cav3 T inh: 0.55

Compound activity: PubChem BioAssay, several laboratories
